Only some compounds are listed: those with a hit (about 4.5% of all), similar ones and a draw of the others.
OX1R antag-1 – OX1R (human) antagonism. inhibition, % at 6.6 µM. 330,000 compounds, 1.8% hits. OX1R-expressing cells, FRET antagonist read-out; in the data active = inhibition mostly above about 38%, no sharp cut-off; inactive = mostly below about 40%;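 note: 0% = agonist challenge alone and 100% = reference antagonist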
CHO parental Ca – counter-screen for OX1R antagonists: effect in parental CHO cells | parental CHO-K1, ATP-induced calcium, Fluo-8 fluorescence | inhibition, % at 5.6 µM | 330,000 compounds, 0.63% hits | AID 463079;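 active = inhibition above that plate's mean sample inhibition plus 3 SD, cut at about 26% in these data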;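 note: 0% = ATP-challenged DMSO wells and 100% = DMSO wells without ATP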
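test system = CHO parental line | reagent = ATP stimulus | measured by = intracellular calcium via Fluo-8 no-wash fluorescent dye | control set = ATP and no-ATP DMSO wells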
OX1R antag-2 – blocks the human orexin 1 receptor. CHO/OX1R cells, Fluo-8 calcium fluorescence, orexin A. inhibition, % at 5 µM. 330,000 compounds, 0.43% hits;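 active = inhibition above its plate's threshold, mean inhibition of all tested compounds on the plate plus 3 SD, cut at about 37% in these data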;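 note: 0% = orexin A challenge wells and 100% = SB-334867-A antagonist wells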
TAAR1 antag – antagonists of human TAAR1. Q96RJ0. CHO RD-HGA16 TAAR1, Fluo-8 calcium fluorescence, antagonist. inhibition, % at 3 µM. 360,000 compounds, 1.5% hits. AID 624466;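 active = inhibition above a per-plate cutoff, the mean inhibition of test compounds on that plate plus 3 SD, cut at about 49% in these data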;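 note: 0% = DMSO plus EC80 beta-PEA response and 100% = DMSO alone without agonist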
Target sequence (Q96RJ0 whole entry, looked up): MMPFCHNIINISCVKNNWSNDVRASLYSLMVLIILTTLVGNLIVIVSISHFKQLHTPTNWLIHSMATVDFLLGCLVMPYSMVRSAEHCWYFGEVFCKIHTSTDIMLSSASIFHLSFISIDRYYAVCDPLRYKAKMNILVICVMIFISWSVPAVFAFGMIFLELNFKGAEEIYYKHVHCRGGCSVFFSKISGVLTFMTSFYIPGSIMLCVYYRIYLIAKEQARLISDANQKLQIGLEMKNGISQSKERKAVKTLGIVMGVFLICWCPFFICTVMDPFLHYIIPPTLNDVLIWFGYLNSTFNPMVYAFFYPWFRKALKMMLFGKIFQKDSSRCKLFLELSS
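Material: RD-HGA16 CHO cells with stable hTAAR1 and Gα16; Dosing: single nominal final test compound concentration of 3 µM; Schedule: seeding 17-24 h prior, 75-min 37 °C, 30-min RT dye loading; Detection: kinetic Fluo-8 calcium fluorescence measurement; Measure: % inhibition from peak post-agonist over basal fluorescence ratio; Benchmarks: vehicle and agonist controls.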
GPR7 antag – antagonists of human GPR7 (neuropeptides B/W receptor 1); GPR7-expressing cells, fluorescence antagonist assay; inhibition, % at 4.4 µM; 290,000 compounds, 1.1% hits; in the data active = inhibition above about 16%, passing the limit was not always enough;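 note: cells stimulated with the agonist NPW; 0% = agonist with vehicle and 100% = vehicle without agonist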
Target sequence (P48145 whole entry, looked up): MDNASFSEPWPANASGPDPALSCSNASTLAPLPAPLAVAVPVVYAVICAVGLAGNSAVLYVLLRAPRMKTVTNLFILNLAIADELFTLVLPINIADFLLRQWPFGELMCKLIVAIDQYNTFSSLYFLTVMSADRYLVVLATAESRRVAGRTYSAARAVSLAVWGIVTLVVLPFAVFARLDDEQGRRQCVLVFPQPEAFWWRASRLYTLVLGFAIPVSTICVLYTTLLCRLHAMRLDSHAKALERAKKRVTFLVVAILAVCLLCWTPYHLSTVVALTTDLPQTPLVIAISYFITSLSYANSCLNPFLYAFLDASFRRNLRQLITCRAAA
TAAR1 ag – human TAAR1 agonism. Q96RJ0. CHO RD-HGA16 TAAR1, Fluo-8 calcium fluorescence; vehicle wells 0%, saturating PEA agonist 100%. activation, % at 3 µM. 360,000 compounds, 0.99% hits. AID 624467;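 active = activation above the mean activation of all test compounds in the run plus 3 SD, cut at about 38% in these data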
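Test system: RD-HGA16 (CHO) cells co-expressing Gα16 and hTAAR1 | Doses: Single dose, 3 µM | Schedule: 17-24 h seeding, 75 min 37 °C dye, 30 min RT | Evaluation: % activation from peak over basal fluorescence ratio, DMSO-to-PEA scaled | Technique: Kinetic Fluo-8 calcium fluorescence | Benchmarks: Low control DMSO, high control PEA (EC100)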
Active calls of the source: *; . = no result shown.

SMILES	OX1R antag-1	CHO parental Ca	OX1R antag-2	TAAR1 antag	GPR7 antag	TAAR1 ag
O=C(O)c1ccc(N/N=C/c2ccc(OC(=O)c3ccccc3Cl)cc2)cc1	17	10	0	58*	-1	10
O=c1c2ccccc2sn1-c1cc(S(=O)(=O)N2CCOCC2)ccc1N1CCCC1	5	-19	-31	-6	-2	37
O=C(NCc1cccc(Cl)c1)C1Cc2c(-c3ccccc3)ccnc2O1 (configuration not stated)	.	.	.	-37	.	-1
COCCNC(=O)CN(C(=O)c1ccc(N2CCCC2)nc1)c1ccccc1	24	-3	-2	17	25*	3
COc1ccc([C@@H]2C[C@H]3[C@@H](CN2S(=O)(=O)c2ccccc2)C(=O)C[C@@H](c2ccc(C)cc2)N3S(=O)(=O)c2ccc(C)cc2)cc1	.	.	.	-13	.	0
c1csc(-c2nc(-c3ccc(-c4ccon4)s3)no2)c1	40*	-9	28	-1	-8	0
Cc1cccc(NC(=O)c2ccccc2O)c1C	20	-3	-3	8	12	6
Cn1nc(C2CC2)cc1NC(=O)C1(C)CCN1C(=O)Cc1ccc(-c2ccccc2)cc1 (configuration not stated)	.	.	.	20	.	5
Cc1cc(C(=O)CSc2nc3ccccc3[nH]2)c(C)n1Cc1ccco1	77*	49*	25	44	0	10
O=C(Cn1cnc2ccccc2c1=O)Nc1ccc2c(c1)OCCO2	10	-3	1	11	-8	5
O=C1c2cccc3c([N+](=O)[O-])ccc(c23)C(=O)N1c1nccs1	62*	14	20	45	4	-3
CN1C(=O)c2ccc(NC(=O)CSc3ccccc3)cc2C1=O	16	1	3	-30	3	1
O=Nc1[nH]c(=O)c(/C=C(\O)c2ccccc2)nc1NO	.	.	.	-24	-5	4
CCCCNC(=S)N(C)/N=C/c1ccc(OCC(=O)Nc2c(C)cc(C)cc2C)c(OC)c1	21	-29	-48	35	-8	5
Cc1ccc(-c2cc(-c3ccccc3)nc(N/N=C/c3cccnc3)n2)cc1	5	-13	-10	36	-7	7
CN(C)C(CNC(=O)C1CCCN1C(=O)c1cccs1)c1ccccc1 (configuration not stated)	-2	-7	-23	3	.	0
O=c1oc2ccccc2c(O)c1/C=C1\C=Nc2ccccc21	73*	8	-19	-7	-8	15
CCOC(=O)NC1c2ccccc2Oc2ccccc21	4	70*	-4	-28	-1	-1
Cc1ccc(Cl)cc1N1CCN(S(=O)(=O)N2CCCCC2)CC1	15	-25	-41	1	23*	8
O=C(c1ccc(-c2ccc(Cl)cc2)o1)N1CCN(c2ccc([N+](=O)[O-])cc2Cl)CC1	17	37*	6	-6	-4	6
CC1=C(C)/C(=N/OC(=O)c2cccc([N+](=O)[O-])c2)C=CC1=O	74*	1	17	.	-3	.
CC1=C(C(=O)N2CCOCC2)CC(CC(=O)NC(c2ccccc2)c2ccccc2)C(=O)N1Cc1ccc(F)cc1 (configuration not stated)	.	.	.	-8	.	3
FC(F)Oc1ccc(NC(=S)NC2CCCCCCC2)cc1	29	37*	24	8	-2	3
CN(Cc1cnccn1)C(=O)CC1C(=O)NCCN1Cc1c(F)cccc1Cl (configuration not stated)	14	3	-16	-24	-11	2
O=C1N=C(O)CN1/N=C/c1ccc(-c2ccc([N+](=O)[O-])cc2)o1	59*	-20	-13	-14	.	-2
SMILES	OX1R antag-1	CHO parental Ca	OX1R antag-2	TAAR1 antag	GPR7 antag	TAAR1 ag
O=C(/C=C/c1ccc([N+](=O)[O-])s1)N1CCCC1	52*	-15	-18	-1	-3	4
CCN(CCNC(=O)C1CCN(Cc2nc(-c3ccc(Cl)cc3)oc2C)CC1)c1ccccc1	1	1	0	6	53*	13
COC(=O)N1CCC2CC1c1c(Cl)cccc12 (configuration not stated)	.	.	.	-4	.	8
O=C(c1sc2cc([N+](=O)[O-])ccc2c1Cl)N1CCOCC1	75*	-9	-13	-10	9	5
CC(C)(CNC(=S)NCCc1ccccc1)CNC(=S)NCCc1ccccc1	.	.	.	62*	15	46*
CC(C)NC(=O)C1Cc2c(-c3ccc4c(c3)OCO4)ccnc2O1 (configuration not stated)	.	.	.	-1	.	-1
CC(=O)c1sc(N/N=C\c2ccccc2O)nc1C	51*	5	-7	16	-7	42*
CCCCCCCCN1C(=O)[C@H](CC(=O)N2CCN(C(=O)OCC)CC2)C[C@@]2(C(=O)OC)CCCCC=C12	.	.	.	-7	.	-2
NCCc1ccn[nH]1	4	3	-2	-10	.	40*
CCNC(=O)C1CCCN(C(=O)c2ccccc2OC(F)(F)F)CC1 (configuration not stated)	.	.	.	0	.	0
CC(=O)c1ccccc1NC(=O)COC(=O)CSCC(=O)Nc1cc(C)on1	12	-8	-12	-22	.	1
Cc1ccc(S(=O)(=O)NNC(=O)Nc2ccc(Cl)c(Cl)c2)cc1	194*	22	-7	2	-1	3
CO[C@@H]1CN(C)C(=O)c2cc(NS(=O)(=O)c3ccc(C)cc3)ccc2OC[C@H](C)N(Cc2nccs2)C[C@H]1C	.	.	.	-27	.	2
Cc1ccc(Nc2nc(NCCO)c3ccccc3n2)cc1C	-4	-12	-23	-11	-7	39*
Cc1ccc(C(=O)NC(=S)NNC(=O)c2ccccc2[N+](=O)[O-])cc1	13	2	-11	3	-13	38*
CC1CCCN(CCCNC(=O)C2CCCN(c3ncnc4c3nc3n4CCCCC3)C2)C1 (configuration not stated)	10	-16	-23	-14	-2	0
CC1CCCN(C(=O)c2ccc3c(=O)n4nc(Nc5ccccc5)sc4nc3c2)C1 (configuration not stated)	.	.	.	9	.	2
O=C(CNS(=O)(=O)c1ccccc1)OCC(=O)c1ccc(Br)cc1	10	4	7	-12	-9	6
O=C(c1ccc(-c2ccc([N+](=O)[O-])cc2)o1)N1CCCCC1	26	-9	-3	0	5	3
Cc1cc(/C=N/NC(N)=S)c(C)n1-c1cccc(Cl)c1	9	-3	11	12	-1	21

Source: PubChem (The Scripps Research Institute Molecular Screening Center)
